Test system: Blood
Test: Biodistribution in Sprague-Dawley rat blood at 15 uCi, iv after 30 mins
Format: ADME, organism-based
Details: in vivo, 0.5 h
How it was run: (§1)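 Male Sprague–Dawley rats (300–400 g) anesthetized with sodium pentobarbital 50 mg/kg ip; left femoral vein cannulated; about 15 µCi radiotracer in 0.3 mL 10% ethanol saline given iv. Killed in CO₂ at 30 or 120 min (n = 3 per time point); tissues weighed and gamma-counted. Counts decay-corrected, net dose from syringe and catheter residues subtracted; expressed as %ID/g ± SD.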

Drug uptake | Structure (SMILES)
0.11 % ID/g | CC(C)(C)n1ncc(OCc2ccc(COCCF)cc2)c(Cl)c1=O [FLURPIRIDAZ]

Test system: Heart
Test: Biodistribution in Sprague-Dawley rat heart at 15 uCi, iv after 30 mins
Format: ADME, organism-based
Details: in vivo, 0.5 h
How it was run: as §1

Drug uptake | Structure (SMILES)
3.41 % ID/g | CC(C)(C)n1ncc(OCc2ccc(COCCF)cc2)c(Cl)c1=O [FLURPIRIDAZ]

Test system: Blood
Test: Biodistribution in Sprague-Dawley rat blood at 15 uCi, iv after 120 mins
Format: ADME, organism-based
Details: in vivo, 2 h
How it was run: as §1

Drug uptake | Structure (SMILES)
0.19 % ID/g | CC(C)(C)n1ncc(OCc2ccc(COCCF)cc2)c(Cl)c1=O [FLURPIRIDAZ]

Test system: Femur
Test: Biodistribution in Sprague-Dawley rat femur at 15 uCi, iv after 120 mins
Format: ADME, organism-based
Details: in vivo, 2 h
How it was run: as §1

Drug uptake | Structure (SMILES)
0.75 % ID/g | CC(C)(C)n1ncc(OCc2ccc(COCCF)cc2)c(Cl)c1=O [FLURPIRIDAZ]

Test system: Liver
Test: Biodistribution in Sprague-Dawley rat liver at 15 uCi, iv after 120 mins
Format: ADME, organism-based
Details: in vivo, 2 h
How it was run: as §1

Drug uptake | Structure (SMILES)
0.55 % ID/g | CC(C)(C)n1ncc(OCc2ccc(COCCF)cc2)c(Cl)c1=O [FLURPIRIDAZ]

Test system: not listed separately
Test: Ratio of drug uptake in heart to lung of Sprague-Dawley rat at 15 uCi, iv after30 mins
Format: ADME, organism-based
Details: in vivo, 0.5 h
How it was run: (§2)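 Same rat protocol: pentobarbital-anesthetized male SD rats (300–400 g), about 15 µCi iv in 10% ethanol saline via femoral vein, three animals per point, gamma counting of weighed tissues with decay correction. Ratios formed from heart %ID/g over blood, lung, liver or femur %ID/g at 30 min post injection.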

Activity | Structure (SMILES)
16.05 | CC(C)(C)n1ncc(OCc2ccc(COCCF)cc2)c(Cl)c1=O [FLURPIRIDAZ]

Test system: not listed separately
Test: Ratio of drug uptake in heart to liver of Sprague-Dawley rat at 15 uCi, iv after30 mins
Format: ADME, organism-based
Details: in vivo, 0.5 h
How it was run: as §2

Activity | Structure (SMILES)
2.74 | CC(C)(C)n1ncc(OCc2ccc(COCCF)cc2)c(Cl)c1=O [FLURPIRIDAZ]

Test system: Lung
Test: Biodistribution in Sprague-Dawley rat lung at 15 uCi, iv after 30 mins
Format: ADME, organism-based
Details: in vivo, 0.5 h
How it was run: as §1

Drug uptake | Structure (SMILES)
0.21 % ID/g | CC(C)(C)n1ncc(OCc2ccc(COCCF)cc2)c(Cl)c1=O [FLURPIRIDAZ]

Test system: Lung
Test: Biodistribution in Sprague-Dawley rat lung at 15 uCi, iv after 120 mins
Format: ADME, organism-based
Details: in vivo, 2 h
How it was run: as §1

Drug uptake | Structure (SMILES)
0.28 % ID/g | CC(C)(C)n1ncc(OCc2ccc(COCCF)cc2)c(Cl)c1=O [FLURPIRIDAZ]

Test system: not listed separately
Test: Ratio of drug uptake in heart to femur of Sprague-Dawley rat at 15 uCi, iv after30 mins
Format: ADME, organism-based
Details: in vivo, 0.5 h
How it was run: as §2

Activity | Structure (SMILES)
7.51 | CC(C)(C)n1ncc(OCc2ccc(COCCF)cc2)c(Cl)c1=O [FLURPIRIDAZ]

Test system: not listed separately
Test: Ratio of drug uptake in heart to blood of Sprague-Dawley rat at 15 uCi, iv after 30 mins
Format: ADME, organism-based
Details: heart and blood (heart-to-blood ratio), read-out: Activity
How it was run: as §2

Kp at 0.5 h | Structure (SMILES)
30 | CC(C)(C)n1ncc(OCc2ccc(COCCF)cc2)c(Cl)c1=O [FLURPIRIDAZ]

Test system: Femur
Test: Biodistribution in Sprague-Dawley rat femur at 15 uCi, iv after 30 mins
Format: ADME, organism-based
Details: in vivo, 0.5 h
How it was run: as §1

Drug uptake | Structure (SMILES)
0.45 % ID/g | CC(C)(C)n1ncc(OCc2ccc(COCCF)cc2)c(Cl)c1=O [FLURPIRIDAZ]

Test system: not listed separately
Test: Inhibition of mitochondrial complex 1 in bovine heart mitochondria assessed as effect on rate of NADH oxidation
Design: species or system Bos taurus
Details: not given
How it was run: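 Bovine heart submitochondrial particles (45 µg/mL final) in 50 mM K₂HPO₄ pH 7.4 with 0.4 µM antimycin A and 2 mM KCN. Inhibitor at varying concentrations preincubated 4 min, then 100 µM decyl ubiquinone and 50 µM NADH added. NADH oxidation followed at 340 nm, 37 °C, 120 s; IC50 is concentration giving 50% inhibition.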

Structure (SMILES) | IC50
Cc1c(SCc2ccc(CCCC[18F])cc2)oc2ccccc2c1=O | 9 nM
Cc1c(SCc2ccc(C(C)(C)C)cc2)oc2ccccc2c1=O | 52 nM
CC(C)(C)c1ccc(CSc2cnn(C(C)(C)C)c(=O)c2F)cc1 | 279 nM
[18F]CCCCc1ccc(CCOc2ncnc3ccccc23)cc1 | 11 nM
CC(C)(C)c1ccc(CNc2cnn(C(C)(C)C)c(=O)c2Cl)cc1 | 4000 nM
CC(C)(C)n1ncc(OCc2ccc3ccccc3c2)c(Cl)c1=O | 60 nM
CC(C)(C)n1ncc(OCc2ccc(COCCF)cc2)c(Cl)c1=O [FLURPIRIDAZ] | 11 nM

Test system: Heart
Test: Biodistribution in Sprague-Dawley rat heart at 15 uCi, iv after 120 mins
Format: ADME, organism-based
Details: in vivo, 2 h
How it was run: as §1

Drug uptake | Structure (SMILES)
3.47 % ID/g | CC(C)(C)n1ncc(OCc2ccc(COCCF)cc2)c(Cl)c1=O [FLURPIRIDAZ]

Test system: Liver
Test: Biodistribution in Sprague-Dawley rat liver at 15 uCi, iv after 30 mins
Format: ADME, organism-based
Details: in vivo, 0.5 h
How it was run: as §1

Drug uptake | Structure (SMILES)
1.25 % ID/g | CC(C)(C)n1ncc(OCc2ccc(COCCF)cc2)c(Cl)c1=O [FLURPIRIDAZ]
